The values that follow come from ChEMBL document CHEMBL3739286, “Betulinic acid derived hydroxamates and betulin derived carbamates are interesting scaffolds for the synthesis of novel cytotoxic compounds” (Eur J Med Chem, 2015).

The subject of one test is A549. Briefly: Cytotoxicity against human A549 cells after 96 hrs by SRB assay. It is filed as functional, cell-based. Conditions: Homo sapiens, A549, 96 h; read-out: EC50. Put shortly:
(§1)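 Photometric sulforhodamine B read-out of antiproliferative effect after 96 h of continuous treatment; EC₅₀ values in µM, averaged from three independent experiments each run in triplicate; the assay cut-off is EC₅₀ > 30 µM. Human tumour lines are tested alongside nonmalignant mouse NIH 3T3 fibroblasts.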
A general note: Sulforhodamine B stains cellular protein and so reports cell mass.

Test [1] can be described thus: Cytotoxicity against mouse NIH/3T3 cells after 96 hrs by SRB assay. Format: cell-based, NIH3T3. Conditions: Mus musculus, NIH3T3, 96 h; read-out: EC50. Put shortly:
as §1

The nature of test [2]: Cytotoxicity against human 518A2 cells after 96 hrs by SRB assay. Format: functional, cell-based. Conditions: Homo sapiens, 518A2, 96 h; read-out: EC50. An outline of the steps: as §1
Another test deals with MCF7. The experiment in a line: Cytotoxicity against human MCF7 cells after 96 hrs by SRB assay. It is filed as functional, cell-based. Conditions: Homo sapiens, MCF7, 96 h; read-out: EC50. Put shortly: as §1
For a further test, the system named is HT-29. Briefly: Cytotoxicity against human HT-29 cells after 96 hrs by SRB assay. It is filed as functional, cell-based. Conditions: HT-29, 96 h. Put shortly:
as §1

For a further test, the system named is HeLa. The experiment in a line: Cytotoxicity against human HeLa cells after 96 hrs by SRB assay. Format: functional, cell-based. Put shortly:
as §1

Another test has as its system A2780. Briefly: Cytotoxicity against human A2780 cells after 96 hrs by SRB assay. It is filed as functional, cell-based. Conditions: Homo sapiens, A2780, 96 h; read-out: EC50. An outline of the steps: as §1

Usually EC50 stands for the midpoint of the concentration-response curve. For the molecule `C=C(C)[C@@H]1CC[C@]2(COC(=O)NCC)CC[C@]3(C)[C@H](CC[C@@H]4[C@@]5(C)CCC(=O)C(C)(C)[C@@H]5CC[C@]43C)[C@@H]12`, the EC50 stood at 20.3 µM in the test on A549; 4.6 µM in test [1]; 16.6 µM in test [2]; 19.7 µM in the test on MCF7; 11.5 µM with HT-29; 13.4 µM with HeLa. Moreover, in the test with A2780, the EC50 worked out at 8.3 µM.
`C=C(C)[C@@H]1CC[C@]2(COC(=O)NCCCCCC)CC[C@]3(C)[C@H](CC[C@@H]4[C@@]5(C)CC[C@H](OC(C)=O)C(C)(C)[C@@H]5CC[C@]43C)[C@@H]12`: the EC50 (in the test with A549; in test [1]; in test [2]; in the test with MCF7; in the test with HT-29; in the test on HeLa) was > 30 µM each time. Also, the EC50 in the test on A2780 was > 30 µM.
On to `C=C(C)[C@@H]1CC[C@]2(COC(=O)Nc3ccccc3)CC[C@]3(C)[C@H](CC[C@@H]4[C@@]5(C)CCC(=O)C(C)(C)[C@@H]5CC[C@]43C)[C@@H]12`, for which the EC50 (in the test with A549; in test [1]; in test [2]; with MCF7; in the test with HT-29; with HeLa) was > 30 µM each time. Besides, the EC50 in the test on A2780 is > 30 µM.
Regarding `C=C(C)[C@@H]1CC[C@]2(COC(=O)Nc3ccccc3)CC[C@]3(C)[C@H](CC[C@@H]4[C@@]5(C)CC[C@H](OC(C)=O)C(C)(C)[C@@H]5CC[C@]43C)[C@@H]12`, the EC50 (in the test with A549; in test [1]; in test [2]; with MCF7; in the test on HT-29; with HeLa) was > 30 µM in each case. Moreover, in the test on A2780, the concentration for a half-maximal effect (EC50) is > 30 µM.
Regarding `C=C(C)[C@@H]1CC[C@]2(COC(=O)NCCCC)CC[C@]3(C)[C@H](CC[C@@H]4[C@@]5(C)CC[C@H](OC(C)=O)C(C)(C)[C@@H]5CC[C@]43C)[C@@H]12`, the EC50 (in the test with A549; in test [1]; in test [2]; with MCF7; in the test on HT-29; in the test with HeLa) was > 30 µM in each case. Also, in the test with A2780, the EC50 was > 30 µM.
With `C=C(C)[C@@H]1CC[C@]2(C(N)=O)CC[C@]3(C)[C@H](CC[C@@H]4[C@@]5(C)CCC(=O)C(C)(C)[C@@H]5CC[C@]43C)[C@@H]12`, the EC50 was 14.7 µM in the test with A549; 17.7 µM in test [1]; 21.5 µM in test [2]; 10.3 µM in the test with MCF7; 17.9 µM in the test on HT-29; 22.9 µM in the test with HeLa. Moreover, the EC50 in the test on A2780 was determined as 15.6 µM.
Consider `C=C(C)[C@@H]1CC[C@]2(COC(=O)NCCC)CC[C@]3(C)[C@H](CC[C@@H]4[C@@]5(C)CC[C@H](O)C(C)(C)[C@@H]5CC[C@]43C)[C@@H]12`, for which the EC50 with A549 was found to be 14.2 µM; in test [1], 7.3 µM; in test [2] it was 15.9 µM; with MCF7, 15.5 µM; in the test on HT-29, 16.3 µM; in the test on HeLa, 9.4 µM. For the same molecule, in the test with A2780, the EC50 came to 10.6 µM.
For the molecule `C=C(C)[C@@H]1CC[C@]2(C(N)=O)CC[C@]3(C)[C@H](CC[C@@H]4[C@@]5(C)CC[C@H](OC(C)=O)C(C)(C)[C@@H]5CC[C@]43C)[C@@H]12`, the EC50 is 12.4 µM with A549; 20 µM in test [1]; 13.4 µM in test [2]; 11.1 µM with MCF7; 11.5 µM in the test on HT-29; 12 µM in the test with HeLa. In addition, the EC50 in the test on A2780 is 5.7 µM.
Regarding `C=C(C)[C@@H]1CC[C@]2(COC(=O)NCCCC)CC[C@]3(C)[C@H](CC[C@@H]4[C@@]5(C)CC[C@H](OC(=O)NCCCC)C(C)(C)[C@@H]5CC[C@]43C)[C@@H]12`, the EC50 (in the test on A549; in test [1]; in test [2]; with MCF7; with HT-29; in the test with HeLa) was > 30 µM in each case. The EC50 in the test on A2780 is > 30 µM.
Turning to `C=C(C)[C@@H]1CC[C@]2(C(=O)NCc3ccccc3)CC[C@]3(C)[C@H](CC[C@@H]4[C@@]5(C)CC[C@H](OC(C)=O)C(C)(C)[C@@H]5CC[C@]43C)[C@@H]12`, the EC50 is 10.3 µM in the test on A549; > 30 µM in test [1]; 6.2 µM in test [2]; > 30 µM in the test with MCF7; > 30 µM with HT-29; 16.9 µM with HeLa. Besides, the EC50 with A2780 came to 6.2 µM.
Regarding `C=C(C)[C@@H]1CC[C@]2(COC(=O)NCCCCCC)CC[C@]3(C)[C@H](CC[C@@H]4[C@@]5(C)CCC(=O)C(C)(C)[C@@H]5CC[C@]43C)[C@@H]12`, the EC50 (in the test on A549; in test [1]; in test [2]; with MCF7; with HT-29; in the test with HeLa) was > 30 µM each time. Besides, the half-maximal effective concentration (EC50) in the test on A2780 is > 30 µM.
Regarding `C=C(C)[C@@H]1CC[C@]2(COC(=O)NCC)CC[C@]3(C)[C@H](CC[C@@H]4[C@@]5(C)CC[C@H](OC(C)=O)C(C)(C)[C@@H]5CC[C@]43C)[C@@H]12`, the EC50 in the test with A549 is 14.1 µM; in test [1], > 30 µM; in test [2] it was 10.2 µM; with MCF7 it was 20.4 µM; in the test with HT-29, > 30 µM; in the test on HeLa it was 17 µM. For the same molecule, in the test with A2780, the EC50 was found to be 11.1 µM.
Turning to `C=C(C)[C@@H]1CC[C@]2(COC(=O)NCCCC)CC[C@]3(C)[C@H](CC[C@@H]4[C@@]5(C)CCC(=O)C(C)(C)[C@@H]5CC[C@]43C)[C@@H]12`, the EC50 (with A549; in test [1]; in test [2]; in the test with MCF7; in the test on HT-29; in the test on HeLa) was > 30 µM each time. For the same molecule, in the test with A2780, the EC50 is > 30 µM.
In the case of `C=C(C)[C@@H]1CC[C@]2(COC(=O)NCCC)CC[C@]3(C)[C@H](CC[C@@H]4[C@@]5(C)CC[C@H](OC(C)=O)C(C)(C)[C@@H]5CC[C@]43C)[C@@H]12`, the EC50 (in the test on A549; in test [1]; in test [2]; with MCF7; with HT-29; in the test with HeLa) was > 30 µM throughout. The EC50 in the test on A2780 is > 30 µM.
`C=C(C)[C@@H]1CC[C@]2(C(=O)NCc3ccccc3)CC[C@]3(C)[C@H](CC[C@@H]4[C@@]5(C)CCC(=O)C(C)(C)[C@@H]5CC[C@]43C)[C@@H]12`: the EC50 (with A549; in test [1]; in test [2]; with MCF7; in the test on HT-29; with HeLa) was > 30 µM throughout. In addition, the EC50 with A2780 came to 7.4 µM.
Take `C=C(C)[C@@H]1CC[C@]2(COC(=O)NCCC)CC[C@]3(C)[C@H](CC[C@@H]4[C@@]5(C)CC[C@H](OC(=O)NCCC)C(C)(C)[C@@H]5CC[C@]43C)[C@@H]12`: the EC50 (in the test with A549; in test [1]; in test [2]; in the test with MCF7; with HT-29; in the test on HeLa) was > 30 µM each time. Also, the EC50 in the test on A2780 turned out to be 19.4 µM.
Consider `C=C(C)[C@@H]1CC[C@]2(COC(=O)NCC)CC[C@]3(C)[C@H](CC[C@@H]4[C@@]5(C)CC[C@H](O)C(C)(C)[C@@H]5CC[C@]43C)[C@@H]12`, for which the EC50 in the test with A549 was 12 µM; in test [1], 8.8 µM; in test [2], 12.5 µM; with MCF7, 12.1 µM; with HT-29, > 30 µM; in the test with HeLa, > 30 µM. Moreover, the EC50 in the test with A2780 was determined as 4.6 µM.
For the molecule `C=C(C)[C@@H]1CC[C@]2(COC(=O)NCCC)CC[C@]3(C)[C@H](CC[C@@H]4[C@@]5(C)CCC(=O)C(C)(C)[C@@H]5CC[C@]43C)[C@@H]12`, the EC50 (in the test with A549; in test [1]; in test [2]; in the test on MCF7; in the test with HT-29; with HeLa) was > 30 µM in each case. The EC50 in the test on A2780 is > 30 µM.
`C=C(C)[C@@H]1CC[C@]2(COC(=O)NCCCCCC)CC[C@]3(C)[C@H](CC[C@@H]4[C@@]5(C)CC[C@H](OC(=O)NCCCCCC)C(C)(C)[C@@H]5CC[C@]43C)[C@@H]12`: the EC50 (in the test on A549; in test [1]; in test [2]; in the test with MCF7; in the test on HT-29; in the test with HeLa) was > 30 µM each time. For the same molecule, the EC50 with A2780 is > 30 µM.
As to `C=C(C)[C@@H]1CC[C@]2(C(N)=O)CC[C@]3(C)[C@H](CC[C@@H]4[C@@]5(C)CC[C@H](O)C(C)(C)[C@@H]5CC[C@]43C)[C@@H]12`, the EC50 in the test on A549 stood at 8.2 µM; in test [1] it was 10.7 µM; in test [2] it was 9.9 µM; in the test on MCF7, 10.7 µM; with HT-29, 10.2 µM; with HeLa, 11.2 µM. The EC50 in the test with A2780 worked out at 15.7 µM.
As to `C=C(C)[C@@H]1CC[C@]2(COC(=O)NCC)CC[C@]3(C)[C@H](CC[C@@H]4[C@@]5(C)CC[C@H](OC(=O)NCC)C(C)(C)[C@@H]5CC[C@]43C)[C@@H]12` [BIS(ETHYLCARBAMATE)BETULIN], the EC50 in the test on A549 is 10.7 µM; in test [1] it was > 30 µM; in test [2] it was 12.6 µM; in the test on MCF7 it was 23.3 µM; with HT-29, 8.3 µM; in the test on HeLa, 17.8 µM. For the same molecule, the EC50 with A2780 was 5.8 µM.
